Results from ChEMBL document CHEMBL2029282, “Synthesis and characterization of 2'-C-Me branched C-nucleosides as HCV polymerase inhibitors” (Bioorg Med Chem Lett, 2012).

Legend:
Hepatitis C virus [1] = experiment: Inhibition of HCV genotype 1b NS5B after 90 mins; design: species or system Hepatitis C virus subtype 1b; details: 1.5 h
[2] = Cytotoxicity against human HuH7 cells after 24 hrs by MTS assay; type: cell-based, Huh-7
Hepatitis C virus [3] = experiment: Antiviral activity against HCV genotype 1b infected in human HuH7 cells assessed as cytoprotection after 24 hrs; type: functional, organism-based, Hepacivirus hominis; details: Huh-7, 24 h
adenosine deaminase = experiment: Stability of the compound assessed as compound remaining at 10 uM after 60 mins in presence of bovine adenosine deaminase; type: ADME; details: cattle, read-out: Stability
Procedure, shortened: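 Nucleosides (10 µM) were incubated at 37 °C with 0.0125 U/mL bovine adenosine deaminase in 0.01 M potassium phosphate pH 6.0 and sampled over 1 h. Reactions were quenched with ice-cold methanol containing 0.2% formic acid. Nucleoside was quantified by LC with triple-quadrupole MS in positive-ion MRM mode, and percent remaining taken at 60 min. Values are the mean of 2 independent experiments in duplicate.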

[4] = Oral bioavailability in Sprague-Dawley rat; type: ADME, organism-based; details: in vivo
Huh-7 = experiment: Prodrug activation in human HuH7 cells assessed as compound triphosphate form at 10 uM after 24 hrs; details: huh-7, 24 h
[5] = Plasma clearance in beagle dog at 0.5 mg/kg, iv after 24 hrs by LC-MS/MS analysis; type: ADME, organism-based, Canis lupus familiaris; design: dose 0.5 mg/kg, route intravenous
Procedure, shortened: (§1)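 Groups of 3 non-naive male beagle dogs received one dose as a solution in 5/5/5/85 ethanol/[…]/polyethylene glycol/50 mM aqueous citrate buffer (pH 3.3). Dosing was either 0.5 mg/kg by IV infusion or 1 mg/kg orally. EDTA-K3 plasma was sampled over 24 h, precipitated with acetonitrile (60% final), dried, reconstituted in 20% acetonitrile, and analysed by LC/MS/MS in positive-ion MRM mode.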

Syrian golden hamster [6] = experiment: Prodrug activation in Golden Syrian hamster liver assessed as compound triphosphate form at 10 mg/kg, po […]; type: organism-based, Mesocricetus auratus; design: dose 10 mg/kg, route oral; details: in vivo
Procedure, shortened: (§2)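 Groups of 12 Golden Syrian hamsters or Sprague–Dawley rats were dosed orally with nucleoside in water. Doses were 20 or 10 mg/kg in hamsters and 2 or 5 mg/kg in rats. Livers were harvested under isoflurane at 1, 4, 8 and 12 h and snap-frozen. Homogenate supernatant was dried, reconstituted in 1 mM ammonium phosphate pH 7.0, and triphosphate measured by LC/MS/MS, with endogenous ATP checked for stability. Values are mean±SD from 3 livers per time point.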

Hepatocyte = experiment: Prodrug activation in primary human hepatocytes assessed as compound triphosphate form at 10 uM after 1 hr; type: cell-based
Procedure, shortened: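 Primary human hepatocytes from two donors were grown confluent (0.88×10^6 cells/well) in Williams E medium with supplement. Cells were exposed to compound (10 µM) for 1 h, then drug-free medium for 23 h, and sampled during and after exposure. Cells were extracted in 70% methanol, dried, and resuspended in 1 mM ammonium phosphate pH 8.5. Triphosphate was quantified by LC/MS/MS. Two independent experiments were run in duplicate.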

Rattus norvegicus [7] = experiment: Prodrug activation in Sprague-Dawley rat liver assessed as compound triphosphate form at 5 mg/kg, po after […]; type: organism-based; design: dose 5 mg/kg, route oral; details: in vivo; procedure, shortened: as §2
[8] = Volume of distribution in beagle dog at 0.5 mg/kg, iv after 24 hrs by LC-MS/MS analysis; type: ADME, organism-based, Canis lupus familiaris; design: dose 0.5 mg/kg, route intravenous; details: in vivo; procedure, shortened: as §1
[9] = Oral bioavailability in beagle dog at 1 mg/kg; type: ADME, organism-based, Canis lupus familiaris; details: in vivo; procedure, shortened: as §1
[10] = Elimination half life in beagle dog plasma at 0.5 mg/kg, iv after 24 hrs by LC-MS/MS analysis; type: ADME, organism-based, Canis lupus familiaris; design: dose 0.5 mg/kg, route intravenous; procedure, shortened: as §1
Rattus norvegicus [11] = experiment: Prodrug activation in Sprague-Dawley rat liver assessed as compound triphosphate form at 2 mg/kg, po after 4 to 24 hrs; type: organism-based; design: dose 2 mg/kg, route oral; details: in vivo
Syrian golden hamster [12] = experiment: Prodrug activation in Golden Syrian hamster liver assessed as compound triphosphate form at 20 mg/kg, po after 4 to 24 hrs; type: organism-based, Mesocricetus auratus; design: dose 20 mg/kg, route oral; details: in vivo
[13] = Plasma clearance in rat; type: ADME, organism-based

Compound | IC50 (Hepatitis C virus [1]) [µM] | EC50 (Hepatitis C virus [3]) [µM] | remaining at 1 h, 10 µM (adenosine deaminase) [%] | CC50 at 24 h [2] [µM] | other results
C[C@@]1(O)[C@H](O)[C@@H](CO)O[C@H]1n1cnc2c(=O)[nH]c(N)nc21 [2'-B-METHYL-GUANOSINE] | 0.25 | 3.25 | – | > 89 | –
C[C@@]1(O)[C@H](O)[C@@H](CO)O[C@H]1n1ccc(=O)[nH]c1=O | 1.32 | 15.2 | – | > 89 | –
CC(C)(C)C(=O)SCCOP(=O)(OCCSC(=O)C(C)(C)C)OC[C@H]1O[C@@H](n2cnc3c(=O)[nH]c(N)nc32)[C@](C)(O)[C@@H]1O | – | 0.05 | – | – | –
C[C@@]1(O)[C@H](O)[C@@H](CO)O[C@H]1n1ccc2c(N)ncnc21 [BETA-2'-C-METHYL-7-DEAZA-ADENOSINE] | 0.3 | 0.08 | 98 | > 89 | Drug metabolism (Rattus norvegicus [11]): Active; Drug metabolism (Syrian golden hamster [12]): Active
C[C@@]1(O)[C@H](O)[C@@H](CO)O[C@H]1c1c[nH]c(=O)[nH]c1=O | 13.4 | > 89 | – | > 89 | –
CC(C)(C)C(=O)SCCOP(=O)(OCCSC(=O)C(C)(C)C)OC[C@H]1O[C@@H](c2cnc3c(=O)[nH]c(N)nn23)[C@](C)(O)[C@@H]1O | – | 9.54 | – | – | –

More lines, main results first:

IC50 (Hepatitis C virus [1]) [µM] | EC50 (Hepatitis C virus [3]) [µM] | remaining at 1 h, 10 µM (adenosine deaminase) [%] | Compound | CC50 at 24 h [2] [µM] | other results
2.1 | 1.28 | 55 | C[C@@]1(O)[C@H](O)[C@@H](CO)O[C@H]1c1cnc2c(N)ncnn12 | > 89 | –
0.31 | 1.98 | 100 | C[C@@]1(O)[C@H](O)[C@@H](CO)O[C@H]1c1ccc2c(N)ncnn12 | 85 | bioavailability [4]: 50%; Drug metabolism (Huh-7): Not Active; clearance [5]: 6.67 mL/min/kg; Drug metabolism (Syrian golden hamster [6]): Active; Drug metabolism (Hepatocyte): Active; Drug metabolism (Rattus norvegicus [7]): Active; Vd [8]: 1.66 L/kg; bioavailability [9]: 70%; half-life [10]: > 7 h
0.19 | > 89 | – | C[C@@]1(O)[C@H](O)[C@@H](CO)O[C@H]1c1cnc2c(=O)[nH]c(N)nn12 | > 89 | –
6.83 | 0.35 | 94 | C[C@@]1(O)[C@H](O)[C@@H](CO)O[C@H]1n1cnc2c(N)ncnc21 | 66 | clearance [13]: > 200 mL/min/kg
13.4 | > 89 | – | C[C@@]1(O)[C@H](O)[C@@H](CO)O[C@H]1c1c[nH]c(N)nc1=O | > 89 | –
0.73 | 4.07 | – | C[C@@]1(O)[C@H](O)[C@@H](CO)O[C@H]1n1ccc(N)nc1=O | > 89 | –
